Compound activity: PubChem, Johns Hopkins Ion Channel Center
MrgX1 antag – antagonists of human MrgX1 receptor; Q96LB2; MRGX1-HEK293 calcium flux, Fluo-4, BAM8-22 antagonism; hits give low values; B-score at 10 µM; 310,000 compounds, 1.3% hits;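 active = calcium-response B-score plate-corrected more than 3 library SD below zero, starting fluorescence within 5 deviations, no agonist response on first addition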;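 note: peak minus trough fluorescence over baseline after final BAM8-22 challenge near maximal dose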
Target sequence (Q96LB2 whole entry, looked up): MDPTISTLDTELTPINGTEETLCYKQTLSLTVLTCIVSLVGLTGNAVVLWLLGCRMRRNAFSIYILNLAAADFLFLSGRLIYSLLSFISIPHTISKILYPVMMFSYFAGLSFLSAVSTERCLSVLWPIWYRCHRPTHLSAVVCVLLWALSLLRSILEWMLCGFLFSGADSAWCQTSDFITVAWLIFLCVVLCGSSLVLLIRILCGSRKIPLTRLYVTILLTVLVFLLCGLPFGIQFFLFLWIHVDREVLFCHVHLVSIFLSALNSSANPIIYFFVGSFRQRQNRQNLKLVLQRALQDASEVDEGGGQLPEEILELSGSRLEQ
MrgX1 PAM – allosterically activates human MrgX1 receptor signaling; Q96LB2; MrgX1-HEK293, Fluo-4 calcium flux, FDSS; hits give high values; B-score at 10 µM; 310,000 compounds, 0.63% hits; AID 588675;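 active = plate-corrected calcium response at least 3 library SD above typical, normal starting fluorescence, not activating the receptor alone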;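 note: compound read alongside a low EC10 to EC30 dose of BAM8-22 agonist; peak minus trough fluorescence over baseline measured at the second addition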
RGS4 pot – RGS4 potentiation or activation. HEK293 M3R/inducible RGS4, carbachol calcium flux Fluo4; hits give low values. AID 463111. B-score at 10 µM. 310,000 compounds, 0.92% hits;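 active = B-score of the integrated calcium signal more than 4 SD below the library mean, with starting fluorescence not abnormally high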;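 note: negative B-score means reduced calcium response which marks RGS4 activation or potentiation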
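test system = HEK293 cells with stable M3R and inducible RGS4 | schedule = recording 10 s baseline at 1 Hz, 100 s post-agonist | technique = Fluo4-AM (2 µM) calcium-flux fluorescence, kinetic read | measure = Agonist-evoked peak-minus-minimum fluorescence over baseline, integrated ratio, B score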
MrgX1 ag – agonists of human MrgX1 receptor; MrgX1-HEK293 cells, Fluo-4 calcium fluorescence, agonist mode; hits give high values; B-score at 10 µM; 310,000 compounds, 0.44% hits; AID 588627;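 active = calcium response B-score plate-corrected fluorescence ratio at least 3 library SD, with starting fluorescence B-score inside 5 SD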
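System – MrgX1-expressing HEK293 cells · Incubation – cells plated overnight, dye loaded 0.5 h 37 °C, 0.5 h room temperature · Technique – kinetic Fluo-4 NW fluorescence of intracellular calcium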
RGS4 inh – inhibitors of human RGS4; P49798; HEK293 M3R/RGS4 inducible, Fluo-4 calcium flux; hits give high values; triggered by carbachol at its EC20; B-score at 10 µM; 310,000 compounds, 0.45% hits;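 active = B-score, a plate-corrected calcium signal, over three deviations above library mean, with baseline fluorescence within five deviations of library mean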;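 note: RGS4 expression induced by doxycycline in cells with stable M3 receptor; B-score is computed from the integrated fluorescence ratio over baseline after carbachol; higher B-score means a larger calcium signal and so more RGS4 inhibition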
Target sequence (P49798 whole entry, looked up): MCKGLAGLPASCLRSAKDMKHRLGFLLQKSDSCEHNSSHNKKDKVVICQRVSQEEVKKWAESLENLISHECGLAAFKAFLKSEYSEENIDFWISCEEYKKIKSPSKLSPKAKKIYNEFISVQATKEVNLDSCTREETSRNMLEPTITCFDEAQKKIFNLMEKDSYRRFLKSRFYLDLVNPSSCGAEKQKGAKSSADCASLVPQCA
RGS4 inh valid – validation of RGS4 inhibitors; shares compounds with RGS4 inh; calcium response, % at 10 µM; 1,700 compounds, 65% hits; AID 492999; HEK293 M3R/RGS4, carbachol calcium Fluo-4 fluorescence; carbachol added at its EC20; 0 = buffer wells, 100 = carbachol control;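 active = duplicate-averaged calcium response above the buffer-only control mean plus 5 SD of those controls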;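 note: integrated fluorescence ratio F max minus min over baseline F0; higher response in RGS4-induced cells means RGS4 inhibition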
M3R Ca ctr – non-induced cell nonspecific activity of RGS4 inhibitors. shares compounds with RGS4 inh. HEK293 M3R non-induced, carbachol calcium Fluo-4; submaximal (EC20) carbachol stimulus; buffer wells 0%, carbachol control wells 100%. activity (percent), % at 10 µM. 1,900 compounds, 20% hits; call rule not given here;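 note: RGS4 induction absent so cells express M3R without RGS4; higher means more calcium signal and flags a non-specific hit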
M3R basal Ca ctr – second RGS4 inhibitor counter-screen in uninduced cells lacking carbachol; calcium response (agonist-mode artifact), % at 10 µM; shares compounds with RGS4 inh; HEK293 M3R/RGS4 non-induced, Fluo-4 calcium, no carbachol; normalised: buffer wells 0%, carbachol wells 100%; 1,900 compounds, 22% hits;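 active = duplicate-averaged calcium rise in uninduced cells above buffer wells' mean plus 5 SD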
* marks the source's active call; other numbers are inactive results; i = inactive; . = no result shown. A selection: hits, their analogues and other compounds. The true share with any hit is near 3.5%.

SMILES | MrgX1 antag | MrgX1 PAM | RGS4 pot | MrgX1 ag | RGS4 inh | RGS4 inh valid | M3R Ca ctr | M3R basal Ca ctr
COc1ccc(N2CCN(S(=O)(=O)c3c(C(=O)N4CCOCC4)c(C)n(C)c3C)CC2)cc1 | i | i | i | i | i | . | . | .
Nn1c(Cc2cccc3ccccc23)nnc1SCCOc1ccc(Br)cc1 | i | i | i | i | i | i | i | i
Cc1ccc(N(Cc2cc3ccc(C)cc3[nH]c2=O)C(=O)c2ccco2)c(C)c1 | i | i | i | i | i | i | i | i
N#Cc1c(NC(=O)CSc2ncn[nH]2)sc2c1CCCCC2 | i | i | i | i | i | . | i | i
COc1ccc(-c2cc(C(F)(F)F)n3nc(C(=O)NCc4ccco4)cc3n2)cc1 | i | i | i | i | i | . | i | i
O=C(CN(C(=O)CNS(=O)(=O)c1ccc(F)cc1)c1ccccc1F)NCc1ccco1 | i | i | i | i | 4.9* | i | i | i
CCN(CC)c1ccc(N=CN2CCOCC2)cc1 | i | i | i | i | i | . | . | .
COc1ccc(CCNC(=O)CNCC2CCCCC2)cc1OC | i | i | i | i | i | . | . | .
CCOC(=O)[C@H]1[C@H]2COc3ccc(OC)cc3[C@@H]2N2C(=O)c3cc(F)c(F)cc3NC(=O)[C@@]12C | i | i | . | i | . | . | . | .
CCOc1cccc(-c2c(C(=O)N/N=C/c3ccncc3)nnn2-c2nonc2N)c1 | i | i | i | i | i | i | i | i
Cc1ccc(NC(=O)CN(C)C(=O)COC(=O)CNS(=O)(=O)c2ccc(F)c(F)c2F)cc1 | i | i | i | i | i | . | . | .
Cc1occc1-c1nnc(SCC(=O)O)n1-c1ccccc1 | i | i | i | i | i | . | . | .
COc1ccc(-c2csc(NC(=O)Cc3cc(OC)c(OC)c(OC)c3)n2)cc1OC | i | i | i | i | i | . | . | .
CN1CCc2c1nc1ccccc1c2N=C1CCCN1Cc1ccccc1 | i | i | i | i | i | . | . | .
CN1C/C(=C/c2ccncc2)C(=O)/C(=C/c2ccncc2)C1 | i | i | i | i | 21* | 80%* | i | i
O=C(/C=C/c1cccnc1)c1ccc(O)cc1 | i | i | i | i | 5.2* | 15%* | i | i
CSCCC(NS(=O)(=O)c1ccc(C)cc1)C(=O)NC1CCCCC1 (stereo unspecified) | i | i | i | i | i | i | i | i
CC(c1ccccc1)N1C(=O)/C(=C/c2ccncc2)SC1=S (stereo unspecified) | i | i | i | i | 7* | 6.5%* | 34%* | i
O=C(Oc1cccc2cccnc12)c1ccc(N2C(=O)C3C4CCC(C4)C3C2=O)cc1 (stereo unspecified) | i | i | i | i | i | . | i | 7.0%*
COc1ccc(C(C(=O)NCC2CCCO2)N(C(=O)CNC(=O)c2cccs2)c2ccccc2C)cc1OC (stereo unspecified) | i | i | i | i | i | . | . | .
CC(=O)Oc1ccc2ccccc2c1C(NC(=O)Cc1ccccc1)c1ccc(Cl)cc1 (stereo unspecified) | -5.9* | i | i | i | i | . | i | i
Cc1ccc(C(C2=C(O)CC(C)(C)CC2=O)C2C(=O)CC(C)(C)CC2=O)o1 (stereo unspecified) | i | i | i | i | 9.3* | 16%* | i | i
C#CCOc1ccc(/C=C2/C(=O)N(c3cccc(C(=O)O)c3)N=C2C)cc1OC | i | i | i | i | 6* | 5.0%* | i | i
CSCCC(NS(=O)(=O)c1ccc(C)cc1)C(=O)NC1CCCCCC1 (stereo unspecified) | i | i | i | i | i | . | i | i
COc1ccc(-c2csc(NC(=O)c3c(OC)cccc3OC)n2)cc1 | i | i | i | i | 5.5* | 16%* | 30%* | i
SMILES | MrgX1 antag | MrgX1 PAM | RGS4 pot | MrgX1 ag | RGS4 inh | RGS4 inh valid | M3R Ca ctr | M3R basal Ca ctr
O=C(O)C(Cc1ccccc1)n1cccc1 (stereo unspecified) | i | i | i | i | i | . | . | .
N#Cc1c(NC(=O)C2CC=CCC2C(=O)O)sc2c1CCCCCC2 (stereo unspecified) | i | i | i | i | 5* | 20%* | i | i
Nc1ccc(O)c(-c2nc3ccccc3s2)c1 | i | i | i | i | i | . | . | .
CCOC(=O)[C@@H]1[C@H]2COc3ccccc3[C@@H]2N2C(=O)N(c3ccc(OC)cc3)C(=O)[C@]12C | i | i | i | i | i | i | i | 7.5%*
COc1ccc(Nc2cc(Cl)nc(N)n2)cc1OC | i | i | i | i | 6.1* | 6.0%* | i | i
CC(C)(CC(=O)O)CC(=O)N1CCN(c2cc(C(F)(F)F)nc3ccccc23)CC1 | i | i | i | i | 5* | i | i | i
O=C(NCc1ccc2c(c1)OCO2)c1ccc(Br)cc1 | i | i | i | i | i | . | . | .
O=C(N/C(=C/c1cccc(Br)c1)c1nc(=S)[nH][nH]1)c1ccccc1 | i | i | i | i | 7.2* | 45%* | i | 96%*
O=C(Nc1nc(-c2ccc(-c3ccccc3)cc2)cs1)C1=COCCO1 | i | i | i | i | i | . | i | i
O=C(c1cccc(S(=O)(=O)N2CCc3ccccc32)c1)N1CCN(c2ccccn2)CC1 | i | i | i | i | i | . | . | .
CN1CCCC(CN2c3ccccc3Sc3ccccc32)C1 (stereo unspecified) | i | i | i | i | i | . | . | .
Cc1cc(/C=C2/NC(=O)NC2=O)c(C)n1-c1ccccn1 | i | i | i | i | i | . | . | .
